Assay outcomes as filed in PubChem BioAssay.
TAAR1 antag: human TAAR1 antagonism; Q96RJ0; inhibition, % at 3 µM; 360,000 tested, 1.5% active; CHO RD-HGA16 TAAR1, Fluo-8 calcium fluorescence, antagonist; AID 624466;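 active = inhibition above a per-plate cutoff, the mean inhibition of test compounds on that plate plus 3 SD, cut at about 49% in these data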;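 note: 0% = DMSO plus EC80 beta-PEA response and 100% = DMSO alone without agonist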
Target sequence (Q96RJ0 whole entry, looked up): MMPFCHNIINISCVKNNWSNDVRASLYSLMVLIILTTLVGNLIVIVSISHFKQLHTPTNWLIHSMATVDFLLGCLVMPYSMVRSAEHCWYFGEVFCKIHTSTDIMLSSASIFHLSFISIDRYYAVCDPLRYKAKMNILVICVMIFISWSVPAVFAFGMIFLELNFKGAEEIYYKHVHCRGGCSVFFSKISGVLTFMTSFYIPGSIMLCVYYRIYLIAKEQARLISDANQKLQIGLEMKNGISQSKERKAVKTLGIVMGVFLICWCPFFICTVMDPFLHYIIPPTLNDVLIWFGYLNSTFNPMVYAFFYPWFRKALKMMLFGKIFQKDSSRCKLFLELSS
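Test system – hTAAR1-expressing CHO RD-HGA16 cells, Gα16-coupled · Also added – β-PEA at EC80 concentration, post-compound challenge · Compound – 3 µM, single point · Incubation – dye loading 75 min at 37 °C, then 30 min room temperature · Measured by – Fluo-8 intracellular calcium dye fluorescence, real-time kinetic reads · Benchmarks – vehicle and agonist controls · Replicates – singlicate, one well per test compound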
ANO1 activ: activators or potentiators of mouse TMEM16A chloride channel | Q8BHY3 | HEK293 TMEM16A/YFP-H148Q/I152L, iodide quench fluorescence; hits give low values | B-score at 10 µM | 340,000 tested, 0.3% active;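 active = fluorescence-ratio B-score plate-corrected deviation score at least 3 library SD below zero, with starting fluorescence score within 5 deviations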;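 note: channel opened by trigger with iodide after compound preincubation; score built on the fluorescence ratio of max minus min over baseline; more negative score means more quench and so TMEM16A activation or potentiation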
TMEM16A inh: mouse TMEM16A channel inhibition, primary screen; Q8BHY3; HEK293 TMEM16A/YFP iodide influx fluorescence, ionomycin; normalized B-score (activity score, 25-100; higher = stronger inhibition) at 10 µM; 310,000 tested, 1.2% active; AID 588511;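 active = ratio plate-corrected score three or more library SD toward inhibition, starting fluorescence score within five deviations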;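 note: score derived from kinetic fluorescence span divided by baseline fluorescence per well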
CRFR2-BP ag: agonists of human CRF-binding protein/CRF-R2 receptor complex; HEK293 CRF-R2/CRF-BP, calcium dye fluorescence (FLIPR); percent of saturating CRF peptide response; activation, % at 13.2 µM; 350,000 tested, 0.46% active; AID 588473;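 active = activation of at least 50%, plus an integration ratio under a set limit after plate pattern correction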;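 note: plate controls were neutral control wells without compound for no effect and CRF at EC100 for full effect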
CRFBP-R2 block: antagonists of CRF-binding protein/CRF-R2 receptor complex. 350,000 tested, 0.59% active. inhibition, % at 11.8 µM. HEK293 CRF-R2/CRF-BP, CRF-induced calcium fluorescence;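 active = inhibition of the ligand-induced calcium signal above about 50% at the single tested concentration, limit read from the data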
TAAR1 agonist: agonists of human TAAR1; CHO RD-HGA16 TAAR1, Fluo-8 calcium fluorescence; vehicle wells 0%, saturating PEA agonist 100%; 360,000 tested, 0.99% active; Q96RJ0; activation, % at 3 µM;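 active = activation above the mean activation of all test compounds in the run plus 3 SD, cut at about 38% in these data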
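Signal – calcium-sensitive Fluo-8 signal, excitation 470-495, emission 515-575 nm · System – RD-HGA16 (CHO) cells co-expressing Gα16 and hTAAR1 · Incubation – 17-24 h seeding, 75 min 37 °C dye, 30 min RT · Compound dosing – 3 µM single concentration · Repeats – no replicates (n 1)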
nonsel antag count: counter-screen for TAAR1 antagonists: nonselective antagonists. shares compounds with TAAR1 antag. AID 651780. inhibition, % at 3 µM. counterscreen cell line, calcium fluorescence, antagonist mode. 2,400 tested, 77% active; in the data active = inhibition above about 22%;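 note: CHO-Ga16 host cells stimulated with ATP at an EC80 level; 0% = agonist EC80 plus vehicle and 100% = vehicle without agonist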
TAAR1 antag conf: human TAAR1 antagonism, confirmed; shares compounds with TAAR1 antag; TAAR1-expressing cells, fluorescence antagonist read-out; inhibition, % at 3 µM; 2,400 tested, 40% active; AID 651785; in the data active = inhibition above about 49%;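 note: CHO-Ga16 host cells challenged with agonist PEA near its EC80; 0% = agonist at EC80 plus vehicle and 100% = vehicle with no agonist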
Ga16 ag counter: nonselective Ga16 agonist in TAAR1 antagonist counter-screen | shares compounds with TAAR1 antag | Ga16-expressing cells, calcium fluorescence, agonist counterscreen | activation, % at 3 µM | 2,400 tested, 18% active; in the data active = activation above about 12%;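 note: 0% = vehicle wells and 100% = saturating stimulus response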
TAAR1 ag counter: counter-screen for human TAAR1 antagonists: TAAR1 agonists; shares compounds with TAAR1 antag; hTAAR1 cell line, fluorescence activation, agonist mode; activation, % at 3 µM; 2,400 tested, 2% active; in the data active = activation above about 37%;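 note: CHO cells stably expressing TAAR1 with calcium dye readout; 0% = DMSO vehicle and 100% = full agonist response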
* marks the source's active call; other numbers are inactive results. An excerpt weighted towards active compounds, which were near 3.9% of everything screened.

`O=C(NCc1cccc(Br)c1)c1cc(-c2ccccc2)nn1CC1CC(c2cccnc2)=NO1` (stereo unspecified) gave TAAR1 antag 55.9*, ANO1 activ inactive, TMEM16A inh inactive, CRFR2-BP ag 0.8, CRFBP-R2 block 3.5, TAAR1 agonist 15.8, nonsel antag count 21.5*, TAAR1 antag conf 29.1, Ga16 ag counter 3.8 and TAAR1 ag counter 0.8.
`S=C(NCCc1ccc(Cl)cc1)NCc1ccccc1` gave ANO1 activ inactive, TMEM16A inh inactive, CRFR2-BP ag -1.1 and CRFBP-R2 block 6.8.
For Cc1c(C(=O)NCc2ccc3c(c2)cc(C)n3C)cccc1[N+](=O)[O-] the results were TAAR1 antag 66.5*, ANO1 activ inactive, TMEM16A inh inactive, CRFR2-BP ag 2.0, CRFBP-R2 block 12.6, TAAR1 agonist 9.9, nonsel antag count 30.4*, TAAR1 antag conf 51.1*, Ga16 ag counter 7.5 and TAAR1 ag counter 7.6.
Screening COc1cc2c(cc1OC)C1=C(C#N)CN(C3CCCCC3)CN1CC2 returned TAAR1 antag 52.6*, ANO1 activ inactive, TMEM16A inh inactive, CRFR2-BP ag 0.9, CRFBP-R2 block 3.5, TAAR1 agonist 7.6, nonsel antag count 23.2*, TAAR1 antag conf 33.5, Ga16 ag counter 9.7 and TAAR1 ag counter 7.4.
Screening COc1ccc2c(c1OC)C(=O)N1c3ccccc3C(=O)N(c3ccc(F)cc3)C21 (stereo unspecified) returned TAAR1 antag 82.1*, ANO1 activ inactive, TMEM16A inh inactive, CRFR2-BP ag -0.1, CRFBP-R2 block 1.7, TAAR1 agonist 19.3, nonsel antag count 28.0*, TAAR1 antag conf 49.4*, Ga16 ag counter 8.2 and TAAR1 ag counter 11.3.
Screening O=c1c2ccc([N+](=O)[O-])cc2ncn1CCOc1ccccc1 returned TAAR1 antag 77.1*, ANO1 activ inactive, TMEM16A inh inactive, CRFR2-BP ag -1.3, CRFBP-R2 block 3.7, TAAR1 agonist 15.7, nonsel antag count 26.4*, TAAR1 antag conf 61.8*, Ga16 ag counter 10.1 and TAAR1 ag counter 8.5.
For CN1/C(=C\C(=O)COC(=O)Cn2nnc(-c3ccccc3)n2)C(C)(C)c2ccccc21 the results were TAAR1 antag 51.6*, ANO1 activ inactive, TMEM16A inh 25*, CRFR2-BP ag 1.4, CRFBP-R2 block 8.8, TAAR1 agonist 9.2, nonsel antag count 44.0*, TAAR1 antag conf 39.4, Ga16 ag counter 7.0 and TAAR1 ag counter -0.1.
CCN(C(=O)COC(=O)CCn1c(C)csc1=O)c1c(N)n(Cc2ccccc2)c(=O)[nH]c1=O was read as TAAR1 antag -21.8, ANO1 activ inactive, CRFR2-BP ag 0.3, CRFBP-R2 block 1.6 and TAAR1 agonist 2.5.
Screening COc1ccc(Cn2c(CCC(=O)Nc3ccccc3)nc3cccnc32)cc1 returned TAAR1 antag 3.7, ANO1 activ inactive, TMEM16A inh inactive, CRFR2-BP ag -0.5, CRFBP-R2 block -11.8 and TAAR1 agonist 11.7.
`Cc1nc(N)sc1C(=O)N/N=C/c1ccccc1[N+](=O)[O-]` gave TAAR1 antag 3.2, TMEM16A inh inactive and TAAR1 agonist 8.7.
For COCOc1ccc(/C=C/C(=O)c2c(OCOC)cc(OCOC)c(CC=C(C)C)c2O)cc1OCOC the results were TMEM16A inh inactive, CRFR2-BP ag 1.1 and CRFBP-R2 block -0.3.
